A selection: hits, their analogues and other compounds. The true share with any hit is near 2%.
MBD2 DNA inh = MBD2-methylated oligo binding inhibition. Q9UBB5. TR-FRET, MBD2 binding to methylated oligonucleotide. inhibition, % at 4.4 µM. 370,000 compounds, 0.31% hits. AID 686964; in the data active means inhibition above about 13%
ARFGAP1 inhibitor = inhibitors of rat ARFGAP1 | Q62848 | Arfgap1-stimulated ARF1 GTP hydrolysis, GDP FP detection | inhibition, % at 16.5 µM | 360,000 compounds, 0.26% hits | AID 651572;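 active means inhibition above a per-plate limit, mean inhibition of low control wells plus 3 SD, cut at about 25% in these data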;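 further: 0% = DMSO wells with enzyme and 100% = wells lacking Arfgap1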
Target sequence (Q62848 1-136 limits assumed): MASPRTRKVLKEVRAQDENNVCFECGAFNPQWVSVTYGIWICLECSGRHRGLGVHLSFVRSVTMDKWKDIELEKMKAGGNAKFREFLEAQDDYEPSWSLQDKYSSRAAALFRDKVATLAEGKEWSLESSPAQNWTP
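Material: rat Arfgap1 GAP domain (His6, aa 1-136), purified enzyme. Also added: human ARF1(Δ1-17)-GTP substrate. Compound dosing: 16.5 µM single point, 1.26% DMSO. Timing: enzyme reaction 120 min at 25 °C after 20 min preincubation. Signal: GDP detection by fluorescence polarization. Read-out basis: percent inhibition of GAP-stimulated GDP formation, scaled between DMSO and no-Arfgap1 medians.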
TDP2 absorb = blocks human TDP2 phosphodiesterase activity | recombinant TDP2, T5PNP hydrolysis, p-nitrophenol absorbance 415 nm | AID 720702 | 370,000 compounds, 0.34% hits | O95551 | inhibition, % at 12.8 µM;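 active means inhibition above the mean of all tested compounds plus 3 SD, set per campaign, cut at about 25% in these data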;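 further: 0% = DMSO with enzyme and 100% = buffer with substrate but no TDP2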
Target sequence (O95551 whole entry, looked up): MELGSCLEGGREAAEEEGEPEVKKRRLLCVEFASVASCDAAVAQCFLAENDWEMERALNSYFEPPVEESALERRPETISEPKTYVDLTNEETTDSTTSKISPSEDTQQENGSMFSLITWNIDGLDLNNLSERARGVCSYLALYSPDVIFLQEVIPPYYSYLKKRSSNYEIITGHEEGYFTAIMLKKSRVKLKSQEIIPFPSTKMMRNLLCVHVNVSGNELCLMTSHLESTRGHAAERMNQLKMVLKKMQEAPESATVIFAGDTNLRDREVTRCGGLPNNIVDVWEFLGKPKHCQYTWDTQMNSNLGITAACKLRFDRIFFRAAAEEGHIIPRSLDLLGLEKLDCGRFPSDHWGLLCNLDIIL
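Evaluation: % inhibition relative to enzyme-containing and enzyme-free wells. Material: recombinant human TDP2. Benchmarks: enzyme-free and DMSO wells. Timing: enzyme reaction with compound for 2 h at 37 °C. Compound dosing: 12.8 µM only. Measured by: p-Nitrophenol epi absorbance. Reagent: T5PNP substrate at 5 mM, a TopII-DNA adduct mimic. Replication: single well per compound.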
UHRF1 binding = UHRF1 methyl-DNA binding inhibition; Q96T88; UHRF1 binding to methylated oligo, TR-FRET; inhibition, % at 4.4 µM; 370,000 compounds, 0.75% hits; AID 687016;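 further: UHRF1 SRA domain binding a hemimethylated CpG hairpin DNA probe; 0% = median of test compound wells and 100% = reference inhibitor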
LEDGF integ inh = blocks HIV-1 LEDGF/p75-dependent DNA integration. TR-FRET IN-LEDGF/p75 DNA integration, Eu/Cy5. inhibition, % at 3.7 µM. 370,000 compounds, 0.64% hits. AID 743269;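 active means inhibition above the screen-wide mean plus 3 SD, cut at about 13% in these data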;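 further: signal is the Cy5 over europium emission ratio at 671 and 618 nm; 0% = plate median of compound wells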
ASAP1 GAP inh = blocks human ASAP1-stimulated Arf1 GTP hydrolysis; GDP FP detection; inhibition, % at 16.5 µM; 360,000 compounds, 0.19% hits; AID 624377; in the data active means inhibition above about 25%;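 further: 0% = vehicle with enzyme and substrate and 100% = no enzyme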
UHRF1 DNA bind = counter-screen for MBD2 inhibitors: human UHRF1 methylated DNA binding inhibitors. inhibition, % at 4.4 µM. shares compounds with MBD2 DNA inh. 1,000 compounds, 25% hits. UHRF1 binding to methylated oligonucleotide, TR-FRET;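 further: UHRF1 SRA domain binding a labeled hemimethylated CpG hairpin DNA; 0% = vehicle only and 100% = reference inhibitor with vehicle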
MBD2 DBD conf = confirmation of human MBD2-DBD methylated oligonucleotide binding inhibitors | shares compounds with MBD2 DNA inh | 1,000 compounds, 26% hits | TR-FRET MBD2-DBD binding to methylated oligonucleotide | inhibition, % at 4.4 µM; in the data active means inhibition above about 14%
Numbers without * were called inactive; / = no result given. Unless noted, no stated cut-off is given here; in the data, active means inhibition above about 21%; inactive means the rest.

SMILES	MBD2 DNA inh	ARFGAP1 inhibitor	TDP2 absorb	UHRF1 binding	LEDGF integ inh	ASAP1 GAP inh	UHRF1 DNA bind	MBD2 DBD conf
c1ccc(CCn2nnc(-c3ccc(N4CCOCC4)cc3)n2)cc1	-2.9	/	-3.4	2.0	4.7	/	/	/
CC1Sc2ccccc2N(Cc2ccc(OC(F)(F)F)cc2)C1=O (centres undefined)	25.7*	-2.6	-1.4	17.2	-0.9	-12.1	5.3	5.2
CCCNC(=O)c1ccc2c(=O)n3c(-c4ccc(C)cc4)csc3nc2c1	14.5*	8.6	2.0	16.5	1.6	4.9	0.1	6.8
COc1ccc(CC(/C=C/c2ccc(F)cc2)c2ccccc2)cc1 (centres undefined)	-3.5	/	2.6	-0.6	2.4	/	/	/
C=CCN(CC=C)Cc1c(O)ccc2c1oc(=O)c1ccccc12	13.3*	-0.1	-8.7	16.2	0.2	-1.3	-0.5	12.4
O=C(CN1CCOCC1)NCCC12CC3CC(CC(C3)C1)C2	13.5*	1.4	-6.1	4.4	-2.0	2.6	2.3	3.8
CN1C[C@]2(C=C3CCCCC3n3c(=O)n(-c4ccccc4)c(=O)n32)N(C(=O)OCc2ccccc2)C1=NC(=O)c1ccccc1 (some centres undefined)	-5.8	/	3.9	0.8	4.5	/	/	/
CC(C)NC(=O)C(=O)NCC(c1ccc2c(c1)OCO2)N1CCOCC1 (centres undefined)	14.3*	7.5	15.0	28.4*	4.9	2.0	3.1	1.2
CC(=O)c1cccc(OCC(=O)N(C)CC(=O)NCc2ccco2)c1	22.3*	-1.1	-6.8	49.4*	30.1*	-7.3	43.0*	17.8*
COc1ccc(OC)c(C2C(C#N)=C(N)Oc3cc(C)[nH]c(=O)c32)c1 (centres undefined)	-0.2	-1.7	-2.6	1.0	-0.9	-3.8	/	/
CC(/C=N/NC(=O)CN1CCN(Cc2ccc(Cl)cc2)CC1)=C\c1ccco1	-5.2	6.1	1.6	-4.0	0.1	0.6	/	/
COc1ccc(NC(=O)CSc2nnc(-c3ccco3)c(-c3ccco3)n2)cc1OC	-4.1	4.1	2.8	-6.8	1.1	2.7	/	/
Cc1ccc(C(=O)N2CCN(C(=O)CN3CCOCC3)C2)cc1	13.9*	-0.2	1.7	16.7	1.4	-0.4	7.1	4.0
COc1cccc(NC(=O)CCC2CCN(C(=O)c3cccc(NC(C)=O)c3)CC2)c1	35.8*	11.5	5.4	1.9	1.4	-0.3	4.8	2.5
O=C(O)CN1C(=O)CSc2ccccc21	-1.4	0.9	6.3	-0.7	-3.1	-6.0	/	/
COc1cc2c(c(OC)c1OC)-c1ccc(OC)c(=O)cc1[C@@H](NC(C)=O)CC2	0.4	-1.2	8.8	-1.8	-1.7	7.3	/	/
C[C@@H]1COc2cc(Br)ccc2S(=O)(=O)N1Cc1cn(Cc2ccc(F)cc2)nn1	0.4	/	5.3	-0.1	-0.3	/	/	/
Cc1ccc2nc(-c3cccc(Cl)c3)c(Cc3ccsc3)n2c1	13.2*	-5.1	1.5	20.2	-0.9	3.9	8.8	5.3
CCCCNC(=O)Nc1cc(C)on1	0.7	4.8	2.3	-0.4	-1.3	-0.1	/	/
N#CCC[C@@H]1CC[C@]2(CCCN(S(=O)(=O)C3CCCCC3)C2)O1	-2.8	/	3.8	-0.9	0.9	/	/	/
O=C(COc1ccccc1)NCc1nnc(SCC(=O)Nc2nccs2)n1-c1ccccc1	5.7	5.0	6.5	-1.0	-1.7	3.3	/	/
CC(C)NC(=O)Cn1c(SCC(=O)c2ccc(F)cc2)nc2ccccc21	14.0*	-16.3	23.4	21.8*	8.7	5.5	5.6	3.3

Screens (PubChem)
